Assays:
Format in all cases: tissue-based
Rattus norvegicus [1] = species on record: Rattus norvegicus; assay: Stimulation [3H]flunitrazepam binding to benzodiazepine binding site of GABA-A receptor in Sprague-Dawley rat cerebellum at 500 nM by liquid scintillation spectrophotometry
In short: (§1)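 Male rat (200–250 g) cerebellar P2 membranes, washed and resuspended in 50 mM Tris–HCl pH 7.1 (~1 mg/mL protein). Incubated with 1 nM [3H]flunitrazepam and steroids at 10–800 nM for 90 min at 4 °C. Steroids were in DMSO, diluted 1:1000 in buffer just before use. 1 µM diazepam defined non-specific binding. Filtered, then scintillation counting. Mean of four experiments in duplicate.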

Rattus norvegicus [2] = species on record: Rattus norvegicus; assay: Stimulation [3H]flunitrazepam binding to benzodiazepine binding site of GABA-A receptor in Sprague-Dawley rat cerebellum by liquid scintillation spectrophotometry; in short: as §1
Rattus norvegicus [3] = species on record: Rattus norvegicus; assay: Stimulation [3H]muscimol binding to GABA binding site of GABA-A receptor in Sprague-Dawley rat cerebellum at 20 nM by liquid scintillation spectrophotometry
In short: (§2)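 Rat cerebellar P2 membranes (male, 200–250 g) in 50 mM Tris–acetate pH 7.4, about 1 mg/mL protein. Incubated with 10 nM [3H]muscimol and steroids at 20–1000 nM for 60 min at 4 °C. Steroid DMSO stocks were diluted 1:1000 in buffer. 10 µM GABA defined non-specific binding. Vacuum filtration over glass-fibre filters, scintillation counting. Four experiments in duplicate, averaged.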

Rattus norvegicus [4] = species on record: Rattus norvegicus; assay: Stimulation [3H]flunitrazepam binding to benzodiazepine binding site of GABA-A receptor in Sprague-Dawley rat cerebellum at 800 nM by liquid scintillation spectrophotometry; in short: as §1
Rattus norvegicus [5] = species on record: Rattus norvegicus; assay: Stimulation [3H]flunitrazepam binding to benzodiazepine binding site of GABA-A receptor in Sprague-Dawley rat cerebellum at 250 nM by liquid scintillation spectrophotometry; in short: as §1
Rattus norvegicus [6] = species on record: Rattus norvegicus; assay: Stimulation [3H]flunitrazepam binding to benzodiazepine binding site of GABA-A receptor in Sprague-Dawley rat cerebellum at 100 nM by liquid scintillation spectrophotometry; in short: as §1
Rattus norvegicus [7] = species on record: Rattus norvegicus; assay: Stimulation [3H]muscimol binding to GABA binding site of GABA-A receptor in Sprague-Dawley rat cerebellum at 1000 nM by liquid scintillation spectrophotometry; in short: as §2
Rattus norvegicus [8] = species on record: Rattus norvegicus; assay: Stimulation [3H]muscimol binding to GABA binding site of GABA-A receptor in Sprague-Dawley rat cerebellum at 800 nM by liquid scintillation spectrophotometry; in short: as §2
Rattus norvegicus [9] = species on record: Rattus norvegicus; assay: Stimulation [3H]muscimol binding to GABA binding site of GABA-A receptor in Sprague-Dawley rat cerebellum at 100 nM by liquid scintillation spectrophotometry; in short: as §2
Rattus norvegicus [10] = species on record: Rattus norvegicus; assay: Stimulation [3H]muscimol binding to GABA binding site of GABA-A receptor in Sprague-Dawley rat cerebellum at 200 nM by liquid scintillation spectrophotometry; in short: as §2
Rattus norvegicus [11] = species on record: Rattus norvegicus; assay: Stimulation [3H]muscimol binding to GABA binding site of GABA-A receptor in Sprague-Dawley rat cerebellum by liquid scintillation spectrophotometry; in short: as §2
Rattus norvegicus [12] = species on record: Rattus norvegicus; assay: Stimulation [3H]flunitrazepam binding to benzodiazepine binding site of GABA-A receptor in Sprague-Dawley rat cerebellum at 25 nM by liquid scintillation spectrophotometry; in short: as §1
Rattus norvegicus [13] = species on record: Rattus norvegicus; assay: Stimulation [3H]flunitrazepam binding to benzodiazepine binding site of GABA-A receptor in Sprague-Dawley rat cerebellum at 10 nM by liquid scintillation spectrophotometry; in short: as §1
Rattus norvegicus [14] = species on record: Rattus norvegicus; assay: Stimulation [3H]flunitrazepam binding to benzodiazepine binding site of GABA-A receptor in Sprague-Dawley rat cerebellum at 50 nM by liquid scintillation spectrophotometry; in short: as §1
Rattus norvegicus [15] = species on record: Rattus norvegicus; assay: Stimulation [3H]muscimol binding to GABA binding site of GABA-A receptor in Sprague-Dawley rat cerebellum at 400 nM by liquid scintillation spectrophotometry; in short: as §2
Rattus norvegicus [16] = species on record: Rattus norvegicus; assay: Stimulation [3H]muscimol binding to GABA binding site of GABA-A receptor in Sprague-Dawley rat cerebellum at 50 nM by liquid scintillation spectrophotometry; in short: as §2

| SMILES | Activity (Rattus norvegicus [1]) [%] | EC50 (Rattus norvegicus [2]) [µM] | Activity (Rattus norvegicus [3]) [%] | Activity (Rattus norvegicus [4]) [%] | Activity (Rattus norvegicus [5]) [%] | Activity (Rattus norvegicus [6]) [%] | Activity (Rattus norvegicus [7]) [%] | Activity (Rattus norvegicus [8]) [%] | Activity (Rattus norvegicus [9]) [%] | Activity (Rattus norvegicus [10]) [%] | EC50 (Rattus norvegicus [11]) [µM] | Activity (Rattus norvegicus [12]) [%] | Activity (Rattus norvegicus [13]) [%] | Activity (Rattus norvegicus [14]) [%] | Activity (Rattus norvegicus [15]) [%] | Activity (Rattus norvegicus [16]) [%] |
| --- | --- | --- | --- | --- | --- | --- | --- | --- | --- | --- | --- | --- | --- | --- | --- | --- |
| CC(=O)[C@H]1CC[C@H]2[C@@H]3CC[C@H]4C[C@H](O)[C@@H]5C[C@]4(COS(=O)(=O)N5)[C@H]3CC[C@]12C | 126 | 0.063 | 100 | 170 | 126 | 122 | 176 | 170 | 108 | 106 | 0.542 | 113 | 104 | 122 | 118 | 105 |
| CC(=O)[C@H]1CC[C@H]2[C@@H]3CC[C@H]4C[C@H](O)[C@@H]5C[C@]4(COS(=O)(=O)N5Cc4ccccc4)[C@H]3CC[C@]12C | 125 | 0.081 | 119 | 134 | 122 | 117 | 141 | 124 | 121 | 117 | 1.89 | 113 | 108 | 118 | 124 | 121 |
| CC(=O)[C@H]1CC[C@H]2[C@@H]3CC[C@H]4C[C@H](O)CC[C@]4(C)[C@H]3CC[C@]12C | 132 | 0.265 | 95 | 140 | 122 | 97 | 173 | 165 | 108 | 106 | 0.658 | 93 | 93 | 92 | 116 | 100 |
| CC(=O)[C@H]1CC[C@H]2[C@@H]3CC[C@H]4C[C@H](F)[C@@H]5C[C@]4(COS(=O)(=O)N5)[C@H]3CC[C@]12C | – | – | – | 98 | – | – | – | 96 | – | – | – | – | – | – | – | – |
